# Data taken from paper PMC8585696 (Immunity, 2021).
# Key:
# Dkk-1 = conditions: ref Chae et al., 2016; cited from earlier work
# C57BL/6 mice [1] = assay: BALF inflammatory cell counts; assay type: in vivo, mouse; conditions: C. albicans intranasal, inhibitor 10 or 20 μg/kg i.p., Figure 2I
# C57BL/6 mice [2] = assay: cytokines from lung by ELISA; assay type: in vivo, mouse
# Method in brief: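 C57BL/6 mice received 1 × 10^5 viable C. albicans intranasally every other day for 8 challenges. Fungal cells were thawed (>95% viable), washed and suspended in normal saline. Dkk-1 inhibitor (10 or 20 μg/kg) or recombinant mouse Dkk-1 (5 μg/kg) was given i.p. at each challenge. Lungs were taken 24 h after the last challenge, and cytokines in lung homogenate supernatants were measured by ELISA (TMB, 450 nm).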
# C. albicans = assay: lung fungal burden; assay type: in vivo
# Method in brief: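 Whole-lung C. albicans CFU was counted in C57BL/6 mice 24 h after the last of 8 intranasal challenges (1 × 10^5 viable cells in saline, every other day). Dkk-1 inhibitor or recombinant mouse Dkk-1 (5 μg/kg) was given i.p. together with each challenge.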
# GP1bα [3] = assay: GP1bα pulldown from human platelet lysates; assay type: binding; conditions: 60 μg biotinylated bait, 1 h, 4°C, western blot; Figure 4E
# GP1bα [4] = conditions: through the A1 domain; ref Azuma et al., 1991; cited from earlier work
# [5] = tested on: human platelets (platelet-rich plasma); assay: platelet aggregation assay; assay type: cell-based; conditions: collagen 2.5 μg/mL or increasing candidalysin, 5 min, Figure S4G
# C57BL/6 mice [6] = assay: airway hyperresponsiveness; assay type: in vivo, mouse; conditions: ece1Δ/Δ C. albicans intranasal; Dkk-1 5 μg/kg i.p.; Figure 3B
# [7] = tested on: GATA3^+ Th2 and RORγt^+ Th17 cells; assay: lung T cell quantitation by flow cytometry; assay type: in vivo, mouse; conditions: ece1Δ/Δ C. albicans intranasal; Dkk-1 5 μg/kg i.p.; Figures 3F, 3G
# Method in brief: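 Mice were challenged with C. albicans (1 × 10^5 viable cells) intranasally every other day ×8, with recombinant mouse Dkk-1 (5 μg/kg i.p.) at each challenge, and analyzed 24 h after the final challenge. Erythrocytes in total lung cells were lysed with ACK. Cells were stained for live/dead, CD45, CD3 and CD4, split into 3 groups, fixed and permeabilized, then stained for T-bet, GATA3 or RORγt. Results are given as percentages and absolute counts.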
# C57BL/6 mice [8] = assay: allergic airway disease overall; assay type: in vivo, mouse; conditions: intraperitoneal route, no fungus; data not shown
molecule,measurement,setting,value
NCC1CCN(c2nccc(-c3ccc4ccccc4c3)n2)CC1 [WAY 262611],block of Dkk-1 in vivo,Dkk-1,previously shown to block this peptide in vivo
same,BALF eosinophilia under Dkk-1 inhibitor,C57BL/6 mice [1],most notably reducing BALF eosinophilia
same,BALF inflammatory cell recruitment under Dkk-1 inhibitor,C57BL/6 mice [1]; dose-dependent,progressively reduced
same,secretion of IL-17 from whole lung under Dkk-1 inhibitor,"C57BL/6 mice [2]; C. albicans intranasal, inhibitor 10 or 20 μg/kg i.p., Figure 2J",inhibited secretion of IL-17
same,"secretion of IL-1β, IL-6 and TNF under Dkk-1 inhibitor","C57BL/6 mice [2]; C. albicans intranasal, inhibitor 10 or 20 μg/kg i.p., Figure 2K",not significantly affected
same,lung fungal burden under Dkk-1 inhibitor,"C. albicans; C. albicans intranasal, inhibitor i.p., Figure 2N",markedly elevated lung fungal burdens
IFKIIISKIQIVMGLNGIPIKVAGSQNIGMI [scrambled control (SC) peptide],association with GP1bα from human platelet lysates,GP1bα [3],but not its scrambled control peptide
"VWF A1A2A3 tridomain: recombinant human VWF A1, A2, A3 domains (Q1238-G1874) expressed in HEK293",binding of VWF fragment to GP1bα,GP1bα [4],binds GP1bα through the A1 domain
collagen,platelet aggregation in vitro,[5],in marked contrast to the activating GPIIb/IIIa ligand collagen
"Dkk-1: recombinant mouse Dkk-1 (5897-DK-010, R&D systems), Wnt pathway antagonist (protein, UniProt O54908 32-272, looked up) Dickkopf-related protein 1: TLNSVLINSNAIKNLPPPLGGAGGQPGSAVSVAPGVLYEGGNKYQTLDNYQPYPCAEDEECGSDEYCSSPSRGAAGVGGVQICLACRKRRKRCMRHAMCCPGNYCKNGICMPSDHSHFPRGEIEESIIENLGNDHNAAAGDGYPRRTTLTSKIYHTKGQEGSVCLRSSDCAAGLCCARHFWSKICKPVLKEGQVCTKHKRKGSHGLEIFQRCYCGEGLACRIQKDHHQASNSSRLHTCQRH","secretion of lung Th2 cytokines, especially IL-4, and IL-17 with exogenous Dkk-1","C57BL/6 mice [2]; ece1Δ/Δ C. albicans intranasal, Dkk-1 5 μg/kg i.p., Figure 3D",markedly enhanced
same,secretion of innate pro-inflammatory cytokines with exogenous Dkk-1,"C57BL/6 mice [2]; ece1Δ/Δ C. albicans intranasal, Dkk-1 5 μg/kg i.p., Figure 3E",did not influence the secretion of innate pro-inflammatory cytokines
same,airway hyperresponsiveness with exogenous Dkk-1,C57BL/6 mice [6],significantly enhanced airway hyperresponsiveness
same,fungal lung burden with exogenous Dkk-1,"C. albicans; ece1Δ/Δ C. albicans intranasal, Dkk-1 5 μg/kg i.p., Figure 3H",significantly reduced
same,recruitment to lung of GATA3^+ Th2 and RORγt^+ Th17 cells with exogenous Dkk-1,[7],markedly increase recruitment to lung
same,"indices of allergic airway disease, Dkk-1 alone",C57BL/6 mice [8],no effect on any index of allergic airway disease
